Measurements collected from several papers.
Protocols differ between the studies behind these lines.
Target: Mitogen-activated protein kinase kinase kinase 7 (MAP3K7, Homo sapiens, UniProt O43318)
Sequence (O43318 1-606, as in one of the studies): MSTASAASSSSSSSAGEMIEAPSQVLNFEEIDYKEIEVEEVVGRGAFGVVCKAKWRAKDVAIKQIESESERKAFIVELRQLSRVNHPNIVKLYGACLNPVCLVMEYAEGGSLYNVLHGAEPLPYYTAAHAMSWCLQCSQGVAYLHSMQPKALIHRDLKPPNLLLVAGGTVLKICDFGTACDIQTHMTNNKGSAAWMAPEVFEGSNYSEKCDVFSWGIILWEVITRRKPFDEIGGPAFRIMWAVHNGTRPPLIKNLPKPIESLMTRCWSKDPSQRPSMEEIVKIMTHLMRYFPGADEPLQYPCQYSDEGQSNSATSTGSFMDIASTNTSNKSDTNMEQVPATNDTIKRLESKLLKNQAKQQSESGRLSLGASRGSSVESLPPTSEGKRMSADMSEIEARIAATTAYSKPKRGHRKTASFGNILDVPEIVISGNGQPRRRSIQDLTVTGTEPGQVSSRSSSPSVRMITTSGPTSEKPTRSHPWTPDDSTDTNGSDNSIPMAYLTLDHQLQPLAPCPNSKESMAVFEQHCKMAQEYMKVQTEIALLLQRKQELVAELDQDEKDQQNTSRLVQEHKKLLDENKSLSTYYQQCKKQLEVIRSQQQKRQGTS

Cn1nc(C(=O)NCc2ccc(C(=O)O)cc2)cc1-c1ccc2[nH]ccc2c1 — remaining binding (cell-free assay, competition with immobilised ligand; 0.1 µM): 95%
O=C(c1ccc(Nc2nccc(-c3cc4ccccc4s3)n2)cc1)N1CCC(N2CCCC2)CC1 — remaining binding (binding, competition with immobilised ligand; 1 µM): 7.2%
COc1cnc(Nc2cccc(S(N)(=O)=O)c2)nc1N1CCN(c2ccccc2)CC1 — remaining binding (binding, competition with immobilised ligand; 1 µM): 85%
Cc1noc([C@H]2C[C@@H](c3ccc(C(F)(F)F)cc3)CN(C(=O)N3CCS(=O)(=O)C3)C2)n1 — remaining binding (cell-free assay, competition with immobilised ligand; 1 µM): 100%
CC1CCCN1c1nccc(-c2cnn3ncccc23)n1 (stereo not shown) — remaining binding (binding; 1 µM): 100%
COc1ncc2cc3ccccc3nc2c1C#N — remaining binding (cell-free assay, competition with immobilised ligand; 5 µM): 92%
O=C(c1ccc(Nc2ncc(Cl)c(-c3ccc(Cl)s3)n2)cc1)N1CCC(N2CCCC2)CC1 — remaining binding (binding, competition with immobilised ligand; 1 µM): 0%
N[C@H]1CCN(c2nccc(-c3cnn4ncccc34)n2)C1 — remaining binding (binding; 1 µM): 100%
C=CC(=O)N1CCC(C(=O)NCC(=O)N2CCN(c3nc(-c4cnc(N)nc4C(F)F)nc(N4CCOCC4)n3)CC2)CC1 — remaining binding (binding, competition with immobilised ligand; 1 µM): 100%
c1cncc(-c2cccc(Nc3nccc(NC4CCCCC4)n3)c2)c1 — remaining binding (binding, competition with immobilised ligand; 10 µM): 19%
CN(c1nccc(-c2cnn3ncccc23)n1)C1CC1 — remaining binding (binding; 1 µM): 82%
O=C(NS(=O)(=O)c1ccc(NCC2CCOCC2)c([N+](=O)[O-])c1)c1ccc(N2CCN(Cc3ccc(C(F)(F)F)cc3-c3ccc(Cl)cc3)CC2)cc1Oc1cnc2[nH]ccc2c1 — remaining binding (cell-free assay, competition with immobilised ligand; 1 µM): 100%
CN(C)c1ncc(F)c(-c2cnn3ncccc23)n1 — remaining binding (binding; 1 µM): 98%
O=C(NCc1ncc(C(F)(F)F)cc1Cl)c1ccc2c(c1)C1(CCS(=O)(=O)CC1)[C@H](C1CC1)N2S(=O)(=O)c1ccc(F)cc1 — remaining binding (cell-free assay, competition with immobilised ligand; 1 µM): 80%
Nc1ncc2c(n1)-c1c([nH]c3ccc(C#CC4CC4)cc13)CCCC2 — remaining binding (binding, competition with immobilised ligand; 1 µM): 89%
C[C@@H]1CCN(c2nccc(-c3cnn4ncccc34)n2)C1 — remaining binding (binding; 1 µM): 81%
CC1=C(C#N)[C@@H](c2ccc3[nH]nc(C)c3c2)C(C#N)=C(c2ccc(Cl)cc2)N1 — remaining binding (cell-free assay, competition with immobilised ligand; 1 µM): 100%
CCN1CCN(Cc2ccc(C(=O)Nc3ccc(C)c(Oc4ccc5c(c4)CC(=O)N5)c3)cc2C(F)(F)F)CC1 — remaining binding (binding, competition with immobilised ligand; 1 µM): 7.6%
CN(CCCC(F)(F)F)c1nccc(-c2cnn3ncccc23)n1 — remaining binding (binding; 1 µM): 85%
Cc1cnc(Nc2ccc(C(=O)N3CCC(N4CCCC4)CC3)cc2)nc1-c1cc2ccccc2s1 — remaining binding (binding, competition with immobilised ligand; 1 µM): 7.3%
C[C@@H](c1cccc(C#N)c1)n1cc(Cl)cc(C(N)=O)c1=N — remaining binding (cell-free assay, competition with immobilised ligand; 1 µM): 100%
O=C(NCC1CCOCC1)c1n[nH]cc1NC(=O)c1c(F)cccc1F — remaining binding (binding, competition with immobilised ligand; 1 µM): 73%
